{"data": "Published values from different studies", "target": "Myosin light chain kinase 2, skeletal/cardiac muscle (MYLK2, Homo sapiens, UniProt Q9H1R3)", "note": "Lines come from different studies, so protocols differ."}
{"Structure (SMILES)": "COc1cc(Nc2ncc(F)c(Nc3ccc4c(n3)NC(=O)C(C)(C)O4)n2)cc(OC)c1OC", "observed": "binding", "method": "competition with immobilised ligand", "tested at": "10 µM", "quantity": "inhibition", "result": "58%"}
{"Structure (SMILES)": "Cn1cc(-c2cc(F)cc(N3CCn4c(cc5c4CCCC5)C3=O)c2CO)cc(Nc2ccc(N3CCN(C4COC4)CC3)cn2)c1=O", "observed": "enzyme activity", "mode": "inhibitor", "tested at": "0.1 µM", "quantity": "inhibition", "result": "17%"}
{"Structure (SMILES)": "CC(C)(C)c1cc(C=C(C#N)C#N)cc(Br)c1O", "observed": "enzyme activity", "mode": "inhibitor", "tested at": "0.5 µM", "quantity": "remaining activity", "result": "99.3%"}
{"Structure (SMILES)": "Nc1ncc(-c2nc(N3CCOCC3)nc(N3CCOCC3)n2)c(C(F)F)n1", "observed": "binding", "method": "competition with immobilised ligand", "tested at": "10 µM", "quantity": "remaining binding", "result": "92%"}
{"Structure (SMILES)": "Cn1cncc1[C@@](O)(COc1ccc(C#N)cc1-c1ccc(OC(F)(F)F)cc1)c1ccc(C#N)cc1", "observed": "cell-free assay", "method": "competition with immobilised ligand", "tested at": "1 µM", "quantity": "remaining binding", "result": "100%"}
{"Structure (SMILES)": "COc1ncccc1-c1cnn2ccc(N3CCN(C(=O)OC(C)C)CC3)nc12", "observed": "binding", "method": "competition with immobilised ligand", "tested at": "1 µM", "quantity": "remaining binding", "result": "89%"}
{"Structure (SMILES)": "Cn1cc(-c2cccc(N3CCc4c(sc5c4CC(C)(C)C5)C3=O)c2CO)cc(Nc2ccncn2)c1=O", "observed": "enzyme activity", "mode": "inhibitor", "tested at": "1 µM", "quantity": "inhibition", "result": "14%"}
{"Structure (SMILES)": "O=c1[nH]c2ccccc2n1C1CCN(Cc2ccc(-c3[nH]c4cc5ncnc5cc4nc3-c3ccccc3)cc2)CC1", "observed": "cell-free assay", "tested at": "0.5 µM", "quantity": "remaining signal", "result": "103%"}
{"Structure (SMILES)": "Cc1nn(C)cc1-c1nc2c(N3CCN(Cc4ccc(Cl)cc4)CC3)c(Cl)cnc2[nH]1", "observed": "binding", "method": "competition with immobilised ligand", "tested at": "1 µM", "quantity": "remaining binding", "result": "61%"}
